Data from ChEMBL document CHEMBL5058577, “EUbOPEN Chemogenomics Library 2 (Multiplex)” (2022).

Test system: Fibroblast
Assay: Multiplex assay against human fibroblast
Assay type: toxicity, cell-based
Summary of the method: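 Four dyes were applied at seeding to live cells: Hoechst33342, BioTracker Green Microtubule Cytoskeleton Dye, MitoTracker Red and Annexin V Alexa Fluor 680. Imaging after compound addition used a CQ1 microscope at 37°C and 5% CO2. CellPathfinder machine-learning gating then sorted cells into Hoechst high-intensity objects or normal cells, normal cells into healthy, pyknosed or fragmented nuclei, and pyknosed cells into mitotic or apoptotic, with tubulin, mitochondrial-mass and membrane-permeability phenotypes given as per cents of healthy-nucleus cells.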

[1] = 12 h, 1 µM, compound concentration 1 uM, replicate 1
[2] = 12 h, 1 µM, compound concentration 1 uM, replicate 2
[3] = 12 h, 10 µM, compound concentration 10 uM, replicate 1
[4] = 12 h, 10 µM, compound concentration 10 uM, replicate 2
[5] = 24 h, 1 µM, compound concentration 1 uM, replicate 1
[6] = 24 h, 1 µM, compound concentration 1 uM, replicate 2
[7] = 24 h, 10 µM, compound concentration 10 uM, replicate 1
[8] = 24 h, 10 µM, compound concentration 10 uM, replicate 2
[9] = 48 h, 1 µM, compound concentration 1 uM, replicate 1
[10] = 48 h, 1 µM, compound concentration 1 uM, replicate 2
[11] = 48 h, 10 µM, compound concentration 10 uM, replicate 1
[12] = 48 h, 10 µM, compound concentration 10 uM, replicate 2

COc1cc2nc(N3CCN(C(=O)COc4c(OC)cccc4C(C)C)CC3)nc(N)c2cc1OC.Cl.Cl
Population Apoptotic (%) [1]: 50%
Population Fragmented Nuclei (%) [1]: 17%
Population Healthy Nuclei (%) [1]: 51%
Population Hoechst High Intensity Objects (%) [1]: 4%
Population Membrane Permeable-Phenotype (%) [1]: 3%
Population Mitochondria Different-Phenotype (%) [1]: 6%
Population Mitotic Cells (%) [1]: 50%
Population Normal (%) [1]: 95%
Population Pyknosed Nuclei (%) [1]: 30%
Population Tubulin-Different-Phenotype (%) [1]: 40%
Total Cell Count [1]: 123
Population Apoptotic (%) [2]: 36%
Population Fragmented Nuclei (%) [2]: 39%
Population Healthy Nuclei (%) [2]: 42%
Population Hoechst High Intensity Objects (%) [2]: 9%
Population Membrane Permeable-Phenotype (%) [2]: 5%
Population Mitochondria Different-Phenotype (%) [2]: 7%
Population Mitotic Cells (%) [2]: 63%
Population Normal (%) [2]: 90%
Population Pyknosed Nuclei (%) [2]: 18%
Population Tubulin-Different-Phenotype (%) [2]: 43%
Total Cell Count [2]: 182
Population Apoptotic (%) [3]: 33%
Population Fragmented Nuclei (%) [3]: 13%
Population Healthy Nuclei (%) [3]: 47%
Population Hoechst High Intensity Objects (%) [3]: 20%
Population Membrane Permeable-Phenotype (%) [3]: 0%
Population Mitochondria Different-Phenotype (%) [3]: 15%
Population Mitotic Cells (%) [3]: 66%
Population Normal (%) [3]: 79%
Population Pyknosed Nuclei (%) [3]: 38%
Population Tubulin-Different-Phenotype (%) [3]: 63%
Total Cell Count [3]: 346
Population Apoptotic (%) [4]: 29%
Population Fragmented Nuclei (%) [4]: 22%
Population Healthy Nuclei (%) [4]: 46%
Population Hoechst High Intensity Objects (%) [4]: 10%
Population Membrane Permeable-Phenotype (%) [4]: 4%
Population Mitochondria Different-Phenotype (%) [4]: 8%
Population Mitotic Cells (%) [4]: 70%
Population Normal (%) [4]: 89%
Population Pyknosed Nuclei (%) [4]: 30%
Population Tubulin-Different-Phenotype (%) [4]: 56%
Total Cell Count [4]: 283
Population Apoptotic (%) [5]: 68%
Population Fragmented Nuclei (%) [5]: 23%
Population Healthy Nuclei (%) [5]: 58%
Population Hoechst High Intensity Objects (%) [5]: 3%
Population Membrane Permeable-Phenotype (%) [5]: 1%
Population Mitochondria Different-Phenotype (%) [5]: 9%
Population Mitotic Cells (%) [5]: 31%
Population Normal (%) [5]: 96%
Population Pyknosed Nuclei (%) [5]: 17%
Population Tubulin-Different-Phenotype (%) [5]: 39%
Total Cell Count [5]: 128
Population Apoptotic (%) [6]: 57%
Population Fragmented Nuclei (%) [6]: 40%
Population Healthy Nuclei (%) [6]: 42%
Population Hoechst High Intensity Objects (%) [6]: 11%
Population Membrane Permeable-Phenotype (%) [6]: 5%
Population Mitochondria Different-Phenotype (%) [6]: 11%
Population Mitotic Cells (%) [6]: 42%
Population Normal (%) [6]: 88%
Population Tubulin-Different-Phenotype (%) [6]: 50%
Total Cell Count [6]: 180
Population Apoptotic (%) [7]: 40%
Population Fragmented Nuclei (%) [7]: 13%
Population Healthy Nuclei (%) [7]: 45%
Population Hoechst High Intensity Objects (%) [7]: 39%
Population Membrane Permeable-Phenotype (%) [7]: 0%
Population Mitochondria Different-Phenotype (%) [7]: 17%
Population Mitotic Cells (%) [7]: 60%
Population Normal (%) [7]: 60%
Population Pyknosed Nuclei (%) [7]: 41%
Population Tubulin-Different-Phenotype (%) [7]: 38%
Total Cell Count [7]: 344
Population Apoptotic (%) [8]: 33%
Population Fragmented Nuclei (%) [8]: 25%
Population Healthy Nuclei (%) [8]: 40%
Population Hoechst High Intensity Objects (%) [8]: 23%
Population Membrane Permeable-Phenotype (%) [8]: 4%
Population Mitochondria Different-Phenotype (%) [8]: 5%
Population Mitotic Cells (%) [8]: 66%
Population Normal (%) [8]: 76%
Population Pyknosed Nuclei (%) [8]: 34%
Population Tubulin-Different-Phenotype (%) [8]: 47%
Total Cell Count [8]: 273
Population Apoptotic (%) [9]: 65%
Population Fragmented Nuclei (%) [9]: 31%
Population Healthy Nuclei (%) [9]: 51%
Population Hoechst High Intensity Objects (%) [9]: 4%
Population Membrane Permeable-Phenotype (%) [9]: 0%
Population Mitochondria Different-Phenotype (%) [9]: 11%
Population Mitotic Cells (%) [9]: 35%
Population Normal (%) [9]: 96%
Population Pyknosed Nuclei (%) [9]: 16%
Population Tubulin-Different-Phenotype (%) [9]: 30%
Total Cell Count [9]: 125
Population Apoptotic (%) [10]: 42%
Population Fragmented Nuclei (%) [10]: 45%
Population Healthy Nuclei (%) [10]: 43%
Population Hoechst High Intensity Objects (%) [10]: 10%
Population Membrane Permeable-Phenotype (%) [10]: 8%
Population Mitochondria Different-Phenotype (%) [10]: 10%
Population Mitotic Cells (%) [10]: 57%
Population Normal (%) [10]: 89%
Population Pyknosed Nuclei (%) [10]: 11%
Population Tubulin-Different-Phenotype (%) [10]: 57%
Total Cell Count [10]: 193
Population Apoptotic (%) [11]: 45%
Population Fragmented Nuclei (%) [11]: 12%
Population Healthy Nuclei (%) [11]: 45%
Population Hoechst High Intensity Objects (%) [11]: 52%
Population Membrane Permeable-Phenotype (%) [11]: 2%
Population Mitochondria Different-Phenotype (%) [11]: 10%
Population Mitotic Cells (%) [11]: 54%
Population Normal (%) [11]: 47%
Population Pyknosed Nuclei (%) [11]: 42%
Population Tubulin-Different-Phenotype (%) [11]: 42%
Total Cell Count [11]: 358
Population Apoptotic (%) [12]: 30%
Population Fragmented Nuclei (%) [12]: 33%
Population Healthy Nuclei (%) [12]: 33%
Population Hoechst High Intensity Objects (%) [12]: 31%
Population Membrane Permeable-Phenotype (%) [12]: 9%
Population Mitochondria Different-Phenotype (%) [12]: 0%
Population Mitotic Cells (%) [12]: 69%
Population Normal (%) [12]: 68%
Population Pyknosed Nuclei (%) [12]: 33%
Population Tubulin-Different-Phenotype (%) [12]: 43%
Total Cell Count [12]: 311
